Compound activity as filed in PubChem.
MDM2 E3 inh = inhibitors of human Mdm2 E3 ubiquitin ligase; Q00987; cell-based MDM2 ubiquitination luciferase reporter, 2 h; 0 = plate control, 100 = twice control, blank-subtracted; signal enhancement, % at 5 µM; actives 0.11% (n = 210,000);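 active = signal enhancement of 30% or more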;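 note: luminescence tracks abundance of the self-degrading MDM2-luciferase fusion protein; higher signal means inhibition of MDM2 E3 ligase activity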
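Assay system: stable mammalian line carrying autodegrading MDM2–luciferase fusion reporter; amount: 2000 cells seeded into each well; buffer or medium: DMEM; benchmarks: plate control and blank wells; signal: luciferase luminescence; timing: 2 h compound exposure at 37 °C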
Tb hexokinase = T. brucei hexokinase 1 inhibition | recombinant TbHK1, G6PDH-coupled NADH A340 | actives 0.11% (n = 220,000) | AID 1430 | inhibition, % at 10 µM;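 active = inhibition of 50% or more in the single-dose primary screen; inactive = inhibition below 50%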
14-3-3 Bad PPI = disrupts binding of bovine 14-3-3 zeta to phospho-Bad peptide | actives 0.71% (n = 220,000) | TR-FRET 14-3-3zeta/Dy647-pBad peptide displacement, 1 h | inhibition, % at 21.7 µM;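 active = inhibition above about 70%, limit read from the data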;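 note: 0% = full 14-3-3 plus peptide FRET controls and 100% = background without 14-3-3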
Wee1 stabilizer = inhibitors of human Wee1 degradation | P30291 | HeLa Luc-Wee1K328M stability, luciferase luminescence; 100% = proteasome inhibitor MG132 effect | reporter increase, % at 5 µM | actives 1.2% (n = 220,000) | AID 1321;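 active = activation above the mean of all tested compounds plus 3 SD, set per screening run, cut at about 8.8% in these data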;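 note: cells exposed to compound for 20 h before luminescence read; 0% = DMSO alone and 100% = MG132 at 30 µM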
Hck Nef HTS = human Hck-Nef kinase inhibition. P08631. Recombinant Hck-YEEI plus Nef, Z-Lyte FRET kinase assay. inhibition, % at 20 µM. actives 0.68% (n = 220,000). AID 463187;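 active = Hck-Nef kinase inhibition above about 50%, limit read from the data; inactive = inhibition below that limit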;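 note: 0% = DMSO with Hck plus Nef and 100% = Hck alone without Nef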
Target sequence (P08631 whole entry, looked up): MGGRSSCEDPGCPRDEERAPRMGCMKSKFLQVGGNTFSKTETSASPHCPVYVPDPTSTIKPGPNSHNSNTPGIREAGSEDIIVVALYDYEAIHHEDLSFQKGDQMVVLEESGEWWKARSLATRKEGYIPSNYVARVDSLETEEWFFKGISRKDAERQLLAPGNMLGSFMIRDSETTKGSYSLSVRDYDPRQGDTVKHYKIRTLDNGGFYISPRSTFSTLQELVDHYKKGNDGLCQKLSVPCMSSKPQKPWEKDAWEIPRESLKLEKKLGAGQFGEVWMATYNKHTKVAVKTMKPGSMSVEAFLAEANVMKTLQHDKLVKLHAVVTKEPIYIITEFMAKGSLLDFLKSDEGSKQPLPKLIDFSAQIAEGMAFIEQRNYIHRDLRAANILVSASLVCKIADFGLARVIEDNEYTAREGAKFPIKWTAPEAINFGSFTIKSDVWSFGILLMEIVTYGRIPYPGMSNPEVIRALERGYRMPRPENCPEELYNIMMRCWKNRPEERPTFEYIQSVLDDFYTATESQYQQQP
Hck-Nef confirm = confirmation of Hck-Nef kinase inhibitors. shares compounds with Hck Nef HTS. Recombinant Hck-YEEI:Nef, Z-Lyte FRET kinase assay. calls only at 10 µM. actives 28% (n = 1,300). AID 463188;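 active = average inhibition of at least 50%, with Z-scores no higher than 3 in both the phospho-tyrosine peptide and fluorescence counterscreens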
Numbers without * were called inactive; i = inactive; · = no result shown; + = active, no number; [ ] = another dose, or the depositor's remark. Sampled rows, rich in hits. Any-hit rate of the full collection: about 2.7%.

SMILES	MDM2 E3 inh	Tb hexokinase	14-3-3 Bad PPI	Wee1 stabilizer	Hck Nef HTS	Hck-Nef confirm
O=C1OC(/C=C/c2ccccc2)=NC/1=C\c1cccnc1	-6.2	-3.6	0.1	1.8	81.9*	+
O=C(Nc1cccc(C(F)(F)F)c1)c1cc(S(=O)(=O)N2CCCCC2)ccc1N1CCOCC1	38.5*	-9.3	10.2	-1.7	0.2	·
Cc1ccc(Nc2nc(=O)c3cc([N+](=O)[O-])ccc3s2)cc1	·	-7.4	25.2	0.0	57.4*	i
CC1(C)CC(=O)C(C2(O)C(=O)N(Cc3ccccc3)c3ccccc32)CO1 (stereo not given)	10.2	32.8	11.6	-0.4	7.6	·
CCCSC1=N/C(=C\c2ccc([N+](=O)[O-])o2)C(=O)S1	-2.5	2.9	46.0	0.0	50.5*	i
COc1ccc(-c2nsc(SCC(=O)Nc3ccc4c(c3)OCO4)n2)cc1	31.9*	-4.3	-1.1	0.4	5.4	·
CCOc1ccc(C(=O)Nc2ccc(-c3nc4ccccc4[nH]3)cc2)cc1[N+](=O)[O-]	-13.1	-23.8	65.9	1.3	77.6*	+
Cc1ccnc(NC(=S)NC(=O)/C=C/c2ccco2)c1	-5.6	-36.8	1.1	4.9	0.0	·
N#C/C(C(=O)N1CCCCC1)=C1/N=C(N)c2ccccc21	3.0	8.8	-19.5	1.4	5.4	·
COc1ccc(N=C2NC(=O)/C(=C\C=C\c3ccco3)S2)cc1	3.1	1.6	-8.8	1.6	88.1*	+
CC(=O)c1c(C)[nH]c(C(=O)CSc2nnc(-c3ccccc3)n2Cc2ccc3c(c2)OCO3)c1C	-37.2	-11.7	-6.5	1.4	63.5*	i
CCOc1ccc(N2C(=O)CC(N3CCN(c4ccccc4F)CC3)C2=O)cc1 (stereo not given)	-12.1	2.1	3.6	14.0*	-0.9	·
Clc1ccc2nc(N3CCCCC3)sc2c1	-19.3	3.3	-9.2	10.7*	1.4	·
O=c1cc(C(F)(F)F)[nH]c2ccccc12	-2.3	-22.4	7.0	-1.6	50.5*	i
CCC(C)n1c(-c2ccco2)nc2nc3ccccc3nc21 (stereo not given)	-4.6	-21.4	-1.0	-1.9	27.8	·
Cc1ccc(-c2cc(C(=O)O)n(-c3ccc(S(N)(=O)=O)cc3)n2)cc1	-9.4	-3.3	5.3	5.1	-3.1	·
Cc1cc(CNC(=O)C(C)Cc2ccccc2)nn1C (stereo not given)	·	4.9	7.1	-3.3	-8.7	·
Cc1ccc(O)c(NC(=S)NC(=O)/C=C/c2ccco2)c1	-15.7	-11.5	-10.2	3.8	75.4*	+
CCCCNC(=O)CSc1nc(COc2ccccc2)nc2ccccc12	5.3	-4.7	-19.7	-3.6	13.8	·
O=C(O)c1ccc(NC(=S)NC2CCCCC2)cc1	-0.5	11.7	-27.1	9.6*	3.2	·
C#CCOCCOCCOCCNc1nc(N2CCN(C(=O)C([C@@H](C)CC)n3cc(C(N)Cc4ccc(O)cc4)nn3)CC2)nc(N2CCN(C(=O)[C@H](CCC(=O)O)n3cc(C(N)Cc4ccc(O)cc4)nn3)CC2)n1 (stereo not given in full)	·	-5.9	2.3	-0.6	-11.9	·
COc1cc(-c2cc(=O)c3c(O)c(OC)c(OC)cc3o2)cc(OC)c1O	-23.8	-39.9	2.1	·	98.4*	+
CCCCN(C(=O)Cn1ncc(Cl)c(Cl)c1=O)c1c(N)n(CC(C)C)c(=O)[nH]c1=O	-14.8	-2.9	12.8	0.6	65.8*	+
O=C(Nc1cccc(-c2nc3ccccc3[nH]2)c1)c1cccc(NC(=O)c2ccco2)c1	-10.8	13.2	15.6	0.5	73.6*	+
CCCCOc1ccc(-c2nnc(N)s2)cc1	-4.6	-1.4	1.1	-0.1	78.5*	+
SMILES	MDM2 E3 inh	Tb hexokinase	14-3-3 Bad PPI	Wee1 stabilizer	Hck Nef HTS	Hck-Nef confirm
O=C(O)C1Nc2c(O)cccc2C2C=CCC12 (stereo not given)	-5.9	6.0	82.8*[fluorescence artefact?]	-0.4	3.9	·
COc1cc(/C=C2\SC(=O)N(Cc3ccc(Cl)cc3)C2=O)cc([N+](=O)[O-])c1O	2.8	12.6	96.4*	-0.7	51.0*	i
NC(=O)c1cc2cc(Cl)ccc2oc1=Nc1cccc(C(F)(F)F)c1	·	-8.0	9.2	1.1	0.3	·
Cc1nc2c(ccc3nc(NC(=O)C4CC4)sc32)s1	-29.0	-4.4	-5.0	2.6	54.0*	i
O=C(O)CCC(=O)N1CCN(c2ccc(C(=O)c3ccc(F)cc3)cc2)CC1	-25.1	-25.6	-6.4	1.5	0.0	·
CCc1cc(-c2[nH]ncc2-c2ccc3c(c2)OCO3)c(O)cc1O	·	1.7	1.0	-1.8	65.0*	+
CCc1cc(OCCOCCN(C)C)ccc1Cl	-0.3	8.0	33.8	2.4	-1.0	·
Cc1cc(C)c2c(N)c3ccccc3nc2n1	-4.6	0.9	-6.9	-1.7	53.1*	i
CCNc1nc(N)c(C(=O)c2ccc(Cl)s2)s1	-33.8	-4.7	-8.6	10.3*	1.3	·
Cc1ccc(S(=O)(=O)C(C#N)c2nc3ccccc3nc2OCCO)cc1 (stereo not given)	-8.6	-9.7	0.2	4.1	4.6	·
Cn1nc(-c2ccc(N3CCOCC3)c(NC(=O)COc3ccccc3)c2)c2ccccc2c1=O	·	-3.8	·	2.5	0.0	·
CCOc1ccccc1N1CCN(Cc2ccc(Br)s2)CC1	6.5	4.8	75.8*	4.5	0.9	·
CCCCNC(=O)c1cc2c(=O)n3cccc(C)c3nc2n(Cc2ccncc2)c1=N	-13.6	-4.6	-4.0	-3.1	67.2*	i
CC(=O)Nc1ccc(/C=N/N2CCCCC2)cc1	-9.4	-1.9	-9.3	2.5	17.4	·
COc1ccc(C(=O)N/C(=C\c2ccccc2)C(=O)NC(CC(C)C)C(=O)O)cc1 (stereo not given)	-19.1	0.1	-10.2	3.7	59.7*	i
O=C1NN(c2ccc(Cl)cc2)C(=O)/C1=C\c1ccc(-c2cccc(C(=O)O)c2)o1	16.5	17.1	64.3	5.3	53.2*	i
Cn1cc(C(=O)c2ccc(Cl)cc2Cl)cc1C(=O)N/N=C(\N)COc1ccc(Cl)cc1Cl	-2.5	-2.6	3.5	1.9	2.6	·
O=CNn1cnc2c(oc3nc(-c4ccccc4)cc(-c4ccco4)c32)c1=O	-20.3	-35.5	-0.1	-2.7	54.7*	i
CCCCSc1nnc(CCC)n1N	-5.1	-0.5	-2.1	0.4	0.4	·
Cc1cc(C)c2c(N)c(C(=O)N/N=C/c3cccnc3)sc2n1	0.2	-17.3	-2.6	9.5*	72.8*	i
